# GRIN3A LBD mod: modulators (binders) of human NR3A ligand-binding domain. NR3A LBD differential scanning fluorimetry, Tm shift; 0% = protein alone, 100% = glycine-bound protein. Tm shift relative to glycine control, % at 25 µM. hit rate 2.5% among 340,000;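 active means melting temperature shift of at least 10% of the positive control shift, at one fixed dose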
# MPTP inh: inhibitors of mitochondrial permeability transition pore. hit rate 1.4% among 360,000. inhibition, % at 10 µM. isolated mouse mitochondria, Ca2+ swelling absorbance, 30 min;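 active means inhibition of 50% or more, scaled per plate between neutral and stimulator controls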;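 further: 0% = DMSO wells given calcium and 100% = 1 mM EGTA wells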
# CHOP inhibitor: inhibitors of CHOP induction in ER stress response | CHO-K1 CHOP-promoter luciferase, tunicamycin-induced, 15-18 h | inhibition, % at 10 µM | hit rate 3.8% among 220,000;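 active means compounds that reduced the stress-induced luciferase reporter signal by more than about 70% of percent inhibition, limit read from the data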;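 further: 0% = tunicamycin plus vehicle and 100% = wells without tunicamycin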
# EBV gp42 block: blocks Epstein-Barr virus glycoprotein 42 binding. Q1HVG2. Fluorescence polarization binding assay, mP read-out. inhibition, % (tested at 21.74 µM). hit rate 0.42% among 220,000; in the data active means inhibition above about 50%
# Target sequence (Q1HVG2 whole entry, looked up): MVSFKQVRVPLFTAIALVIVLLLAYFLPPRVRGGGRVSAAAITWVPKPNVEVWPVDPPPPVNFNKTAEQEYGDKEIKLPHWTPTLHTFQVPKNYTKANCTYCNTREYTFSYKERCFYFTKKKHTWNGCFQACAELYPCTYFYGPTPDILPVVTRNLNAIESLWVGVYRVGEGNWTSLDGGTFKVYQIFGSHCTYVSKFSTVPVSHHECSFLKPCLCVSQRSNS
# WT yeast gro inh: growth inhibition of WT yeast, mitochondrial fusion screen; AID 1362; mitochondrial fusion phenotypic screen, WT strain; inhibition, % at 10 µM; hit rate 2.1% among 190,000; in the data active means inhibition above about 58%; tested in S. cerevisiae
# Tb MetRS inh: blocks T. brucei methionyl-tRNA synthetase activity; purified T. brucei MetRS, ATP depletion, Kinase-Glo luminescence; inhibition, % at 11.9 µM; hit rate 0.4% among 360,000; AID 624268;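 active means inhibition above a per-plate cutoff of the control wells' mean inhibition plus 3 SD, cut at about 5.5% in these data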;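 further: 0% = DMSO wells median and 100% = median of wells with control inhibitor compound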
#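 Test system: purified T. brucei MetRS enzyme. Also added: ATP, methionine and E. coli bulk tRNA substrates. Compound: 11.9 µM single point. Schedule: 15 min enzyme-compound preincubation, 2 h reaction, 10 min detection, 25 °C. Signal: luciferase luminescence of residual ATP, Kinase-Glo. Evaluation: percent inhibition versus plate control medians. Controls: DMSO wells, low control.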
# Starred values were filed as active, the others as inactive; · = not tested or not shown. Only some compounds are listed: those with a hit (about 6.4% of all), similar ones and a draw of the others.
SMILES,GRIN3A LBD mod,MPTP inh,CHOP inhibitor,EBV gp42 block,WT yeast gro inh,Tb MetRS inh
CCc1nnc(NC(=O)c2ccc(S(=O)(=O)N3CCc4ccccc4C3)cc2)s1,-1,5,82*,-19,-2,0
CCOC(=O)c1ccc(NC(=O)c2nc[nH]c2C(=O)N2CCN(c3ccccc3)CC2)cc1,-4,1,73*,-2,·,0
CC(C)CNC(=S)N1CCN(C(c2ccccc2)c2ccccc2)CC1,-9,7,41,-11,70*,-1
CCN(CCNC(=O)Nc1ccc(Cl)cc1)c1ccccc1,22*,22,75*,-16,41,5
O=C(Cn1cnc2cc([N+](=O)[O-])ccc2c1=O)NCCc1ccc(Cl)cc1,-4,0,18,-12,9,1
O=C(COC(=O)c1ccncc1)Nc1cc(Cl)c(Cl)cc1Cl,·,·,1,-15,71*,·
CCOC(=O)CS(=O)(=O)c1ccc(C(F)(F)F)cn1,-3,4,11,-7,8,0
O=C(c1ccc(F)cc1)N1CCC2(CC1)NCCc1[nH]cnc12,1,0,·,·,·,-1
COc1c(O[C@@H]2O[C@H](CO)[C@@H](O)[C@H](O)[C@H]2O)cc2c(c1OC)-c1ccc(SC)c(=O)cc1C(NC(C)=O)CC2 (stereo partly drawn),2,0,·,·,·,-2
c1ccc(CN2C3=NCCN3c3ccccc32)cc1,0,0,-5,-14,-11,1
Nc1cc(=O)nc(SCC(=O)Nc2ccccc2)n1-c1ccccc1,1,3,11,-16,-12,0
O=Cc1cn(-c2ccccc2)nc1-c1cccc([N+](=O)[O-])c1,·,1,·,·,·,0
O=C(COC(=O)c1ccccc1Br)NCCC1=CCCCC1,-1,3,21,-14,-11,0
O=C(CN1/C(=C(/O)c2ccccc2)C(=O)c2ccccc2S1(=O)=O)c1ccccc1,-2,-3,96*,-15,64*,-1
Cc1ccc(-n2c([C@@H]3C[C@H]3c3ccccc3)n[nH]c2=S)cc1,-1,2,-6,-21,10,-1
C[C@H](CO)N1C[C@H](C)[C@@H](CN(C)S(=O)(=O)c2cccs2)Oc2ccc(NC(=O)Nc3ccc(C(F)(F)F)cc3)cc2C1=O,23*,-1,·,·,·,0
COCCCNC(=O)COc1ccc(Br)cc1Cl,0,2,-48,-21,-7,1
Cc1cc(C(C)(C)C)ccc1OCCn1ccnc1,-3,2,17,16,72*,0
C=CCc1ccccc1OCC(O)CN1CCN(c2ccccc2OC)CC1 (stereo not drawn),-13,2,7,-1,6,0
O=C(/C=C\Nc1ccccc1Br)c1ccc2c(c1)OCO2,36*,2,27,11,51,-1
COC(=O)CN1C(=S)N(Cc2ccccc2)C(=O)C1CC(=O)Nc1ccc(OC)cc1 (stereo not drawn),0,-1,51,7,16,1
CCC(=O)Nc1cc2nn(-c3ccc(C)cc3)nc2cc1C,-2,-1,91*,-26,-2,-1
CCNc1nc(SCCOc2ccc(C)cc2)nc(N(C)C)n1,5,4,53,-8,11,0
CC(C)[C@H](NC(=O)OC(C)(C)C)C(=O)N1CCC(C(=O)N[C@@H](C)C(=O)Nc2ccc(F)cc2)CC1,0,0,·,·,·,-2
Cc1ccc(NS(=O)(=O)c2ccc(NC(=O)c3cccc(NC(=O)C(C)C)c3)cc2)cc1,18*,2,12,-13,-2,-2
SMILES,GRIN3A LBD mod,MPTP inh,CHOP inhibitor,EBV gp42 block,WT yeast gro inh,Tb MetRS inh
Cn1c(SCC(=O)N2CCOCC2)nnc1-c1ccc(Cl)cc1Cl,3,2,1,-30,-8,0
CCN1/C(=C/C=C/c2oc3ccc(-c4ccccc4)cc3[n+]2CC)Oc2ccc(-c3ccccc3)cc21,60*,37,108*,-81,87,0
CC(=O)NC(c1ccc([N+](=O)[O-])cc1)c1c(O)ccc2ccccc12 (stereo not drawn),-7,12,-18,3,-2,1
COc1ccc(OCC(=O)Nc2cc3oc4ccccc4c3cc2OC)cc1,-11,1,39,-5,-8,1
Cc1ccc(NC(=S)NCCc2ccccc2)c(C)c1,1,1,-6,-10,70*,0
COc1ccc(CSCC(=O)Nc2ccccc2)cc1[N+](=O)[O-],-3,-2,·,·,·,0
O=[N+]([O-])CC(c1ccccc1)P(=O)(c1ccccc1)c1ccccc1 (stereo not drawn),2,0,·,·,·,-1
O=C(NCC(c1ccco1)N1CCCCC1)c1ccc(OCc2ccccc2)cc1 (stereo not drawn),-2,0,28,3,71*,0
O=C1/C(=C/c2cccs2)N=C(c2cccs2)N1Nc1ccccc1,-2,-3,94*,33,16,0
CS(=O)(=O)c1ccc2nc(NC(=O)c3cc4ccccc4o3)sc2c1,26*,0,-5,-11,-20,-1
COc1cc(-c2nc3ccccn3c2/N=C/c2cc(OC)c(OC)c(OC)c2)ccc1O,1,0,·,·,·,1
O=C(Nc1ccccn1)C1CCN(C(=O)c2ccc(F)cc2)CC1,0,0,·,·,·,-1
O=C(N/N=C/c1cc(Br)ccc1O)C(=O)Nc1ccccc1OC(F)(F)C(F)F,6,4,77*,-6,15,-1
COC(=O)c1sc(S(=O)(=O)Nc2c(C)nn(C)c2C)c(C(=O)OC)c1C,-1,0,·,·,·,0
CCOC(=O)C1=C(NC(=S)NC(=O)c2ccccc2)c2ccccc2CC1(C)CC (stereo not drawn),-8,1,48,2,70*,0
COc1ccc(-c2csc3nc(C)n(-n4cccc4)c(=O)c23)cc1,-1,-1,·,·,·,-1
CCOC(=O)C1CCN(C(=O)C2c3ccccc3C(=O)N(C)C2c2ccc(OC)cc2)CC1 (stereo not drawn),0,-1,15,-15,0,-1
CCOC(=O)c1ccccc1NC(=O)c1ccc(N(C)S(C)(=O)=O)cc1,2,-1,51,-14,-6,0
CCCCCc1ccc(OCCCC[n+]2cccc(C)c2)c(CCCCC)c1,-9,10,89*,-19,85,-1
CCOc1ccc(NC2c3ccccc3C(=O)N2Cc2ccco2)cc1 (stereo not drawn),5,6,73*,-9,14,0
O=c1[nH]c2ccccc2n1CCCSc1cnc2ccccc2n1,0,-6,78*,-7,4,0
Cc1ccc(NC(=O)CSc2nnc3c(n2)[nH]c2ccccc23)cc1,-18,5,·,·,·,1
Cc1cc(C(=O)c2ccc(Cl)cc2)c(NC(=O)CCl)s1,12*,0,63,-1,-3,0
